Consider 9 compounds from ChEMBL document CHEMBL1137649, “Mupirocin-resistant, methicillin-resistant Staphylococcus aureus strains in Canadian hospitals” (2007).

Converted amounts (≈) assume the structure as drawn.

What all share (format): functional
In assay [1] the test system is Staphylococcus aureus. The assay is described as follows: Antimicrobial activity against mupirocin-susceptible methicillin-resistant Staphylococcus aureus by broth microdilution method. The method in brief: (§1)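 Clinical MRSA isolates (4,980) from 32 Canadian hospitals, 1995–2004, confirmed by multiplex PCR for mecA and nuc. Susceptibility done by broth microdilution following CLSI guidelines. Inducible clindamycin resistance in macrolide-resistant isolates detected by standardized disk approximation test. Isolates grouped as high-level mupirocin-resistant or mupirocin-susceptible. Resistance rates expressed as percentage of isolates per group.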
A general note: Broth dilution looks for growth in wells or tubes with falling amounts of substance.

The test system of assay [2] is Staphylococcus aureus. The assay is described as follows: Antimicrobial activity against mupirocin-resistant methicillin-resistant Staphylococcus aureus by broth microdilution method. The procedure, abridged:
as §1

The subject of assay [3] is Staphylococcus aureus. The assay is described as follows: Antimicrobial activity against mupirocin-susceptible methicillin-resistant Staphylococcus aureus assessed as resistant rate by broth microdilution method. The procedure, abridged:
as §1

Assay [4] concerns Staphylococcus aureus. The experiment in a line: Antimicrobial activity against mupirocin-resistant methicillin-resistant Staphylococcus aureus assessed as resistant rate by broth microdilution method. The method in brief: as §1

By MIC is commonly meant the lowest concentration that inhibits growth of the organism. High values mean a need for much substance, low ones inhibition by little substance. As a reminder, the MIC90 is the lowest concentration that inhibits either 90% of growth or 90% of the strains tested, depending on the study. As to `O=C(O)c1cn(C2CC2)c2cc(N3CCNCC3)c(F)cc2c1=O` [CIPROFLOXACIN], the MIC against Staphylococcus aureus [1] was not above 4 µg/mL; in the assay with Staphylococcus aureus [2], not below 512 µg/mL. Further, the MIC90 against Staphylococcus aureus [1] and in the assay with Staphylococcus aureus [2] was more than 8 µg/mL throughout. For the same compound, the Activity in the assay on Staphylococcus aureus [3] came to 90%; in the assay with Staphylococcus aureus [4] it was 75%.
In the case of `CCC[C@@H]1C[C@@H](C(=O)N[C@@H]([C@H]2O[C@H](SC)[C@H](O)[C@@H](O)[C@H]2O)[C@H](C)Cl)N(C)C1` [CLINDAMYCIN], the figures for the MIC against Staphylococcus aureus [1] and in the assay with Staphylococcus aureus [2] were not above 4 µg/mL and not below 512 µg/mL, respectively. For the same compound, the MIC90 in the assay on Staphylococcus aureus [1] and in the assay on Staphylococcus aureus [2] was more than 8 µg/mL throughout. In addition, the Activity is 86% in the assay with Staphylococcus aureus [3] and 85% with Staphylococcus aureus [4].
With `CC[C@H]1OC(=O)[C@H](C)[C@@H](O[C@H]2C[C@@](C)(OC)[C@@H](O)[C@H](C)O2)[C@H](C)[C@@H](O[C@@H]2O[C@H](C)C[C@H](N(C)C)[C@H]2O)[C@](C)(O)C[C@@H](C)C(=O)[C@H](C)[C@@H](O)[C@]1(C)O` [ERYTHROMYCIN], the MIC against Staphylococcus aureus [1] was not above 4 µg/mL; against Staphylococcus aureus [2], not below 512 µg/mL. Also, the MIC90 against Staphylococcus aureus [1] and in the assay with Staphylococcus aureus [2] was more than 8 µg/mL each time. In addition, the figures for the Activity with Staphylococcus aureus [3] and with Staphylococcus aureus [4] were 94% and 86%, respectively.
Take `CC(=O)O[C@H]1C[C@@]2(C)[C@@H](C[C@@H](O)[C@H]3[C@@]4(C)CC[C@@H](O)[C@@H](C)[C@@H]4CC[C@@]32C)/C1=C(\CCC=C(C)C)C(=O)O` [FUSIDIC ACID]: the MIC in the assay with Staphylococcus aureus [1] is not above 0.5 µg/mL; against Staphylococcus aureus [2], not below 512 µg/mL. Further, the MIC90 was 0.5 µg/mL (≈ 0.968 µM) in the assay with Staphylococcus aureus [1] and more than 8 µg/mL in the assay on Staphylococcus aureus [2]. The figures for the Activity in the assay on Staphylococcus aureus [3] and with Staphylococcus aureus [4] were 4% and 21%, respectively.
As to `CC(=O)NC[C@H]1CN(c2ccc(N3CCOCC3)c(F)c2)C(=O)O1` [LINEZOLID], the MIC is not above 4 µg/mL with Staphylococcus aureus [1] and not below 512 µg/mL in the assay with Staphylococcus aureus [2]. For the same compound, the MIC90 against Staphylococcus aureus [1] amounted to 1 µg/mL (≈ 2.96 µM); in the assay with Staphylococcus aureus [2], 2 µg/mL (≈ 5.93 µM). Further, the Activity in the assay with Staphylococcus aureus [3] and in the assay on Staphylococcus aureus [4] was 0% in each case.
For `C/C(=C\C(=O)OCCCCCCCCC(=O)O)C[C@@H]1OC[C@H](C[C@@H]2O[C@H]2[C@@H](C)[C@H](C)O)[C@@H](O)[C@H]1O` [MUPIROCIN], the values for the MIC against Staphylococcus aureus [1] and against Staphylococcus aureus [2] were not above 4 µg/mL and not below 512 µg/mL, respectively. For the same compound, the MIC90 against Staphylococcus aureus [1] is 0.5 µg/mL (≈ 0.999 µM); against Staphylococcus aureus [2], more than 512 µg/mL. For the same compound, the values for the Activity with Staphylococcus aureus [3] and in the assay on Staphylococcus aureus [4] were 0% and 100%, respectively.
For `CO[C@H]1/C=C/O[C@@]2(C)Oc3c(C)c(O)c4c(O)c(c(/C=N/N5CCN(C)CC5)c(O)c4c3C2=O)NC(=O)/C(C)=C\C=C\[C@H](C)[C@H](O)[C@@H](C)[C@@H](O)[C@@H](C)[C@H](OC(C)=O)[C@@H]1C` [RIFAMPIN], the values for the MIC in the assay with Staphylococcus aureus [1] and with Staphylococcus aureus [2] were not above 4 µg/mL and not below 512 µg/mL, respectively. The MIC90 against Staphylococcus aureus [1] and against Staphylococcus aureus [2] was less than 0.5 µg/mL throughout. For the same compound, the values for the Activity with Staphylococcus aureus [3] and in the assay with Staphylococcus aureus [4] were 2% and 4%, respectively.
Regarding `CN(C)[C@@H]1C(O)=C(C(N)=O)C(=O)[C@@]2(O)C(O)=C3C(=O)c4c(O)cccc4[C@@](C)(O)[C@H]3C[C@@H]12` [TETRACYCLINE], the MIC was not above 4 µg/mL against Staphylococcus aureus [1] and not below 512 µg/mL with Staphylococcus aureus [2]. Also, the results for the MIC90 in the assay with Staphylococcus aureus [1] and with Staphylococcus aureus [2] were more than 16 µg/mL and less than 4 µg/mL, respectively. For the same compound, the Activity amounted to 23% with Staphylococcus aureus [3] and 7% in the assay on Staphylococcus aureus [4].
For `CN[C@H](CC(C)C)C(=O)N[C@H]1C(=O)N[C@@H](CC(N)=O)C(=O)N[C@H]2C(=O)N[C@H]3C(=O)N[C@H](C(=O)N[C@H](C(=O)O)c4cc(O)cc(O)c4-c4cc3ccc4O)[C@H](O)c3ccc(c(Cl)c3)Oc3cc2cc(c3O[C@@H]2O[C@H](CO)[C@@H](O)[C@H](O)[C@H]2O[C@H]2C[C@](C)(N)[C@H](O)[C@H](C)O2)Oc2ccc(cc2Cl)[C@H]1O` [VANCOMYCIN], the MIC against Staphylococcus aureus [1] is not above 4 µg/mL; against Staphylococcus aureus [2], not below 512 µg/mL. The MIC90 against Staphylococcus aureus [1] and with Staphylococcus aureus [2] was 1 µg/mL (≈ 0.69 µM) in each case. The Activity in the assay on Staphylococcus aureus [3] and in the assay on Staphylococcus aureus [4] was 0% each time.
